# Screening results (PubChem)
# Most compounds without a hit are left out; they make up all but 3.5% or so of the library.
# MrgX1 PAM: allosterically activates human MrgX1 receptor signaling; Q96LB2; MrgX1-HEK293, Fluo-4 calcium flux, FDSS; hits give high values; B-score at 10 µM; hit rate 0.63% among 310,000;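 active means plate-corrected calcium response at least 3 library SD above typical, normal starting fluorescence, not activating the receptor alone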;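 further: compound read alongside a low EC10 to EC30 dose of BAM8-22 agonist; peak minus trough fluorescence over baseline measured at the second addition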
# Target sequence (Q96LB2 whole entry, looked up): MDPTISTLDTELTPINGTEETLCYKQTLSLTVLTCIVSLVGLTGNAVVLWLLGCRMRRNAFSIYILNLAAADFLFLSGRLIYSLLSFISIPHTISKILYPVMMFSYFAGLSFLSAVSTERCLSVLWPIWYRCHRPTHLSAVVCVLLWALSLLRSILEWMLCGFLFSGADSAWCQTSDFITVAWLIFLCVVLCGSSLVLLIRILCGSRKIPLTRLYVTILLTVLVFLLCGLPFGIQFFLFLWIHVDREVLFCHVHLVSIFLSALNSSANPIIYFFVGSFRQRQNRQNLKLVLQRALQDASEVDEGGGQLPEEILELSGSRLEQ
# RGS4 block: inhibitors of human RGS4. P49798. HEK293 M3R/RGS4 inducible, Fluo-4 calcium flux; hits give high values; triggered by carbachol at its EC20. B-score at 10 µM. hit rate 0.45% among 310,000;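 active means B-score, a plate-corrected calcium signal, over three deviations above library mean, with baseline fluorescence within five deviations of library mean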;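 further: RGS4 expression induced by doxycycline in cells with stable M3 receptor; B-score is computed from the integrated fluorescence ratio over baseline after carbachol; higher B-score means a larger calcium signal and so more RGS4 inhibition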
# Target sequence (P49798 whole entry, looked up): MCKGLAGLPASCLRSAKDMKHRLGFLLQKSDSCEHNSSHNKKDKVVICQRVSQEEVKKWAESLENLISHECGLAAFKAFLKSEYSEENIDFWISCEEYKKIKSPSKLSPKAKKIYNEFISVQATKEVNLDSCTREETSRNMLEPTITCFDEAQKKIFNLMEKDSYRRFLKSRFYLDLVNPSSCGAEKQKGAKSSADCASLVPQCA
# MrgX1 ag: activates human MrgX1 receptor signaling. B-score at 10 µM. MrgX1-HEK293 cells, Fluo-4 calcium fluorescence, agonist mode; hits give high values. hit rate 0.44% among 310,000;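 active means calcium response B-score plate-corrected fluorescence ratio at least 3 library SD, with starting fluorescence B-score inside 5 SD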
#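 Assay system: stable human MrgX1 HEK293 cell line. Quantity: 15,000 cells per well. Schedule: cells plated overnight, dye loaded 0.5 h 37 °C, 0.5 h room temperature. Detection: Fluo-4 NW calcium-flux fluorescence, kinetic read. Read-out basis: peak-minus-minimum fluorescence over baseline, converted to B scores. Control set: positive and negative control wells on each plate.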
# RGS4 pot: potentiators or activators of RGS4; HEK293 M3R/inducible RGS4, carbachol calcium flux Fluo4; hits give low values; B-score at 10 µM; hit rate 0.92% among 310,000;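 active means B-score of the integrated calcium signal more than 4 SD below the library mean, with starting fluorescence not abnormally high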;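 further: negative B-score means reduced calcium response which marks RGS4 activation or potentiation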
#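 System: HEK293 FlpIn-TREx cells, stable M3R, doxycycline-inducible RGS4. Timing: overnight RGS4 induction, 30 min dye load 37 °C, 20 min compound RT. Also added: carbachol, ECmax concentration. Measured by: Fluo4 fluorescence kinetic imaging of calcium. Evaluation: integrated calcium ratio converted to B score.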
# MrgX1 antagonist: human MrgX1 receptor antagonism, primary screen; MRGX1-HEK293 calcium flux, Fluo-4, BAM8-22 antagonism; hits give low values; B-score at 10 µM; hit rate 1.3% among 310,000; AID 588676;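 active means calcium-response B-score plate-corrected more than 3 library SD below zero, starting fluorescence within 5 deviations, no agonist response on first addition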;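 further: peak minus trough fluorescence over baseline after final BAM8-22 challenge near maximal dose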
# MrgX1 allo conf: human MrgX1 positive allosteric modulation, re-confirmation. activation (ratio percentage), % at 10 µM. shares compounds with MrgX1 PAM. hit rate 13% among 1,200. MrgX1-HEK293, Fluo-4 calcium fluorescence, FDSS;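 active means ratio at least 3 SD above the weak peptide control, stable starting fluorescence, no direct agonism earlier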;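 further: compound followed by low BAM8-22 agonist challenge near EC20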
# HEK293 Ca flux: counter-screen for MrgX1 antagonists: effect in parental HEK293 cells. shares compounds with MrgX1 antagonist. Fluo-4 calcium fluorescence, FDSS. fluorescence ratio F(max-min)/F0 at 10 µM. hit rate 2% among 4,000. AID 624111;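 active means duplicate-averaged calcium fluorescence ratio at least three times the standard deviation of buffer wells, a nonspecific response in parental cells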
# HEK293 Ca counter: activity in parental HEK293 cells without MrgX1; shares compounds with MrgX1 antagonist; parental HEK293 calcium flux, Fluo-4 fluorescence ratio; hits give high values; fluorescence ratio F(max-min)/F0 at 10 µM; hit rate 0.4% among 4,000;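 active means calcium fluorescence ratio, averaged over duplicates, at least 3 SD of the buffer-well ratio, meaning a nonspecific response in receptor-free cells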;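 further: untransfected parental HEK293 lacking MrgX1 used as counterscreen for MrgX1 allosteric activators; fluorescence change taken during the second addition on a kinetic imager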
# HEK293 Ca cntr2: activity in parental HEK293 cells lacking MrgX1 receptor; shares compounds with MrgX1 antagonist; Fluo-4 calcium fluorescence (FDSS); hits give high values; fluorescence ratio F(max-min)/F0 at 10 µM; hit rate 8.7% among 4,000;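 active means calcium fluorescence ratio at least three times the spread of buffer wells, meaning a non-specific response in parental cells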
# Starred values were filed as active, the others as inactive; i = inactive; · = not tested or not shown.
SMILES,MrgX1 PAM,RGS4 block,MrgX1 ag,RGS4 pot,MrgX1 antagonist,MrgX1 allo conf,HEK293 Ca flux,HEK293 Ca counter,HEK293 Ca cntr2
O=C(Nc1ccc(C(=O)NC2CCCCC2)cc1)c1cccnc1,10*,i,i,i,i,i,i,i,i
COc1ccccc1N1C(=O)N(CC(=O)C(C)(C)C)c2ccccc2S1(=O)=O,i,i,i,i,i,·,·,·,·
CC(NC(=O)c1ccc(N)cc1)c1ccccc1 (stereo not given),7.4*,i,i,i,i,i,i,i,i
CC(=O)c1ccc(NC(=O)CCNC(=O)c2ccccc2Cl)cc1,i,i,i,i,i,·,·,·,·
COc1cccc(C(=O)Nc2nnc(-c3ccccc3)s2)c1OC,10*,i,i,i,i,i,i,i,i
CC(C)(C)n1nc2c(c1NC(=O)c1cc(Cl)ccc1[N+](=O)[O-])CS(=O)(=O)C2,i,i,i,i,i,·,·,·,·
Cc1nc2cc(Cl)ccc2n1-c1ccccc1,16*,i,i,i,i,i,i,i,i
COc1ccccc1NC(=O)NC1(C)CCS(=O)(=O)C1 (stereo not given),·,i,·,i,·,·,·,·,·
OCCn1c(-c2ccc3c(c2)OCO3)csc1=Nc1ccccc1,12*,i,i,i,i,i,i,i,i
COc1ccccc1CNC(=O)Cc1ccccc1,i,i,i,i,i,·,·,·,·
CCC1(O)CC(C(=O)OC)=NN1C(=O)c1ccccc1 (stereo not given),i,i,i,i,i,·,·,·,·
Cc1ccc(C)c(NC(=O)CSc2nc(=O)n(CCN3CCOCC3)c3c2CCCC3)c1,i,i,i,i,i,·,·,·,·
CN(C)C(=O)c1cn(-c2ccccc2)nc1-c1cc2ccccc2o1,8*,i,i,i,i,i,i,i,i
CCN(C(=O)CCCCC(=O)N(CC)c1ccccc1)c1ccccc1,i,i,i,i,i,·,·,·,·
CC(=O)Oc1cccc(/C=c2\sc3nc(-c4ccco4)nn3c2=O)c1,i,i,i,i,i,·,·,·,·
O=C(N[C@@H](Cc1c[nH]c2ccccc12)C(=O)O)c1ccccc1Cl,17*,i,i,i,i,i,i,i,i
COc1ccc(CCNS(=O)(=O)c2ccc3c(c2)NC(=O)CO3)cc1OC,33*,i,i,i,i,i,i,i,i
Cc1nc2ccccn2c1C(=O)NNC(=O)Nc1cccc(C(F)(F)F)c1,i,i,i,i,i,·,·,·,·
CC(=O)NCCNC(=O)C1CCC(CNc2nc(=S)[nH]c3ccccc23)CC1 (stereo not given),i,i,i,i,i,·,·,·,·
CCOC(=O)C1CCCN(C(=O)c2cc3cc(F)ccc3[nH]2)C1 (stereo not given),7.9*,i,i,i,i,i,i,i,i
COc1cccc(C(=O)Nc2cccc(-c3ccccc3)c2)c1,i,i,i,i,i,·,·,·,·
Cc1ccc(-c2csc(NC(=O)c3ccccc3Cl)c2C(=O)O)cc1,6.6*,i,i,i,i,i,i,i,i
CCNC(=O)CN1c2cccc3cccc(c23)S1(=O)=O,22*,i,i,i,i,i,i,i,i
COc1ccc(Nc2nc3ccccc3n3nnnc23)cc1,13*,i,i,i,i,i,i,i,i
O=C(Nc1ccc(NS(=O)(=O)c2ccc([N+](=O)[O-])cc2)cc1)c1ccco1,i,i,i,i,i,·,·,·,·
SMILES,MrgX1 PAM,RGS4 block,MrgX1 ag,RGS4 pot,MrgX1 antagonist,MrgX1 allo conf,HEK293 Ca flux,HEK293 Ca counter,HEK293 Ca cntr2
COCCN1C(=O)/C(=C/c2ccc(N3CCCC3)cc2C)SC1=S,19*,i,i,i,i,i,0.13*,i,48*
c1ccc(-c2ccc3ccccc3n2)cc1,i,i,i,i,i,·,·,·,·
Cc1cc(C)c(C#N)c(Sc2ccc(N)cc2)n1,12*,i,i,i,i,i,i,i,i
O=C(NCCS(=O)(=O)N1CCN(c2ccccc2F)CC1)c1cccc(Br)c1,i,i,i,i,i,·,·,·,·
O=C(NNC(=S)Nc1ccc(Br)cc1Cl)c1ccncc1,i,i,i,i,i,·,·,·,·
COc1ccccc1N1CCN(C2=Nc3cccc4cccc2c34)CC1,8.9*,i,i,-7*,i,i,i,i,i
O=C(O)CCC(=O)NNC(=O)COc1cccc(Cl)c1,i,i,i,i,i,·,·,·,·
COC(=O)c1cc(C(=O)OC)n(Cc2ccc(F)cc2)c1C,6.5*,i,i,i,i,i,i,i,i
O=C(NCc1cccnc1)C(=O)NCC1OCCN1S(=O)(=O)c1cc(F)ccc1F (stereo not given),16*,i,i,i,i,i,i,i,i
Cc1ccc2nc(SC(C)C(=O)N3CCOCC3)[nH]c2c1 (stereo not given),7.3*,i,i,i,i,i,i,i,i
O=C(c1ccccn1)N1CCCC(N2CCN(c3ccccc3)CC2)C1 (stereo not given),i,i,i,i,i,·,·,·,·
COc1cccc(N(C(=O)c2csnn2)C(C(=O)NC2CCCC2)c2ccccc2)c1 (stereo not given),i,i,i,i,i,·,·,·,·
O=C(c1cc(COc2ccc(F)cc2Cl)on1)N1CCCCC1c1cccnc1 (stereo not given),i,i,i,i,i,·,·,·,·
O=C1C2CC=C(Cl)CC2C(=O)N1CCCCCCN1C(=O)C2CC=C(Cl)CC2C1=O (stereo not given),6.5*,i,i,i,i,i,i,i,i
CC(=O)NC(Cc1ccc(F)cc1)C(=O)NC1CCN(C(=O)Nc2ccc(F)cc2)CC1 (stereo not given),59*,i,i,i,i,i,i,i,i
O=C(C1CCCN(S(=O)(=O)c2cccs2)C1)N1CCc2ccccc2C1 (stereo not given),9.6*,i,i,i,i,i,i,i,i
O=C(NCCc1ccccc1)c1cnn2c(C(F)F)cc(C3CC3)nc12,i,i,i,i,i,·,·,·,·
